Assay results from different studies.
Lines come from different studies, so protocols differ.
Target: Calcium/calmodulin-dependent protein kinase kinase 2 (CAMKK2, Homo sapiens, UniProt Q96RR4)

COc1ccc2[nH]c3c4[nH]c5ccc(OC)cc5c4c4c(c3c2c1)C(=O)NC4=O — remaining binding (binding; 1 µM): 74%
Cc1cc(O)c(-c2ccc([C@@H](C)CN(C)C)cc2)c2c1[nH]c(=O)c1sccc12 — inhibition (enzyme activity, inhibitor; 0.1 µM): 6.79%
Cc1ccc(NC(=O)c2ccnc(C(F)(F)F)c2)cc1-c1cc(OCCO)nc(N2CCOCC2)c1 — remaining binding (binding; 1 µM): 98%
CCCCC(=O)Nc1ccc(-c2ccc3ncn(CCC)c(=O)c3c2)cn1 — remaining binding (binding, competition with immobilised ligand; 0.5 µM): 100%
C=CC(=O)N1CCC([C@@H]2CCNc3c(C(N)=O)c(-c4ccc(Oc5ccccc5)cc4)nn32)CC1 — inhibition (enzyme activity, inhibitor; 1 µM): 12%
C#Cc1cc(-c2cc(Nc3nc(N[C@@H](C)c4ccc(F)cn4)ncc3Cl)n[nH]2)ccc1C=O — inhibition (enzyme activity, inhibitor; 0.2 µM): 57.9%
C=CC(=O)N1CCC[C@@H](n2nc(-c3ccc(Oc4ccccc4)cc3)c3c(N)ncnc32)C1 — inhibition (enzyme activity, inhibitor; 1 µM): 4%
C1=C/COCc2cc(ccc2OCCN2CCCC2)Nc2nccc(n2)-c2cccc(c2)COC/1 — remaining binding (binding; 0.1 µM): 68%
